Experimental data of several laboratories.

SMILES	test	system	conditions	solubility
CC(=Nc1ccc(N=Cc2cnccn2)cc1)N(C)C	shake flask	PBS	24 h, pH 7.4, 25 °C	~20 µg/mL
Cn1cncc1[C@@](N)(c1ccc(Cl)cc1)c1ccc2c(c1)c(-c1cccc(Cl)c1)cc(=O)n2C		water	pH 7.6, 25 °C	0.12 µg/mL
O=C(C=Cc1ccccc1)Nc1cc(-c2ccnc(N3CCC(O)CC3)c2)ccn1		water	pH 7.4	~115 µg/mL
CCCc1cc(C(=O)OC)c(NC(=O)C2CCN(C(C)=O)CC2)s1		PBS		> 20 µM
O=[N+]([O-])c1ccc(/C=N/c2c(-c3ccccc3)nc3ccc(Cl)cn23)cc1		aqueous buffer	pH 7	25 µg/mL
Cc1ccc(Cn2cc(C(=O)NN)c(=O)c3cc(Oc4ccccc4)ccc32)cc1	shake flask	PBS	24 h, pH 6.5, 25 °C	< 5 µM
CC(=Nc1ccc(N=Cc2ccc3[nH]cnc3c2)cc1)N(C)C	shake flask	PBS	24 h, pH 7.4, 25 °C	~20 µg/mL
CC(C)[C@H](NC(=O)[C@H](Cc1cscn1)NC(=O)CCc1ccccc1)C(=O)N[C@@H](CCCNC(=N)N)C(=O)c1nc2ccccc2s1		PBS	90 min, pH 7.4	> 10 µM
Cc1c(C(=O)O)ccc2c3n(nc12)[C@@H]1[C@H](C3)N(CC2CC2)[C@@]2(C(=O)Nc3cc(Cl)ccc32)[C@H]1c1cccc(Cl)c1F		FaSSIF		50 µg/mL
Cn1cnc2ccc(Nc3c(F)ccc(NS(=O)(=O)N4CC(F)C4)c3Cl)c(Cl)c2c1=O		FaSSIF	pH 6.91	13 µg/mL
Cc1cccn2c(=O)c3cc(C(=O)N[C@@H](C)c4ccccc4)c(N)[n+](CCOCCO)c3nc12		PBS		> 20 µM
O=[N+]([O-])c1ccccc1/C=N/c1c(-c2ccccc2)nc2ccc(Cl)cn12		aqueous buffer	pH 7	< 1 µg/mL
